Tests used:
A549 [1] = assay: Induction of apoptosis in human A549 cells assessed as early apoptosis cells level at 2 times antiproliferative IC50 incubated for 24 hrs by Annexin V-FITC/propidium iodide double staining based flow cytometry (reference value: 0.116%); type: functional
A549 [2] = assay: Antitumor activity against human A549 cells xenografted in Balb/ca-nu mouse assessed as tumor growth inhibition at 2.5 mg/kg, iv dosed every 3 days for total of 7 dosing rounds measured on day 16 after treatment; type: functional; settings: read-out: TGI
In short: (§1)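 A549 xenograft in mice, dosed by tail vein injection every 3 days; vehicle saline plus 0.2% Tween 80. n = 8 per treatment group, 6 in the vehicle group. Mean ± SE.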

A549 [3] = assay: Antiproliferative activity against human A549 cells assessed as inhibition of cell proliferation incubated for 48 hrs by CCK8 assay; type: functional, cell-based; settings: A549, 48 h
In short: (§2)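 Human A549 lung, Hela cervical, Bel-7402 hepatocellular and MCF-7 breast cancer cells, plus mouse embryo fibroblast NIH3T3, tested for anti-proliferative activity by CCK-8 assay. For the matrine combination tests, the chalcone and matrine were used at a 1:1 molar ratio; values given as IC50.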

A549 [4] = assay: Antitumor activity against human A549 cells xenografted in Balb/ca-nu mouse assessed as tumor growth inhibition at 5 mg/kg, iv dosed every 3 days for total of 7 dosing rounds measured on day 14 after treatment; type: functional; settings: read-out: TGI; in short: as §1
A549 [5] = assay: Antitumor activity against human A549 cells xenografted in Balb/ca-nu mouse assessed as tumor growth inhibition at 2.5 mg/kg, iv dosed every 3 days for total of 7 dosing rounds measured on day 12 after treatment; type: functional; settings: read-out: TGI; in short: as §1
A549 [6] = assay: Antitumor activity against human A549 cells xenografted in Balb/ca-nu mouse assessed as tumor growth inhibition at 5 mg/kg, iv dosed every 3 days for total of 7 dosing rounds measured on day 12 after treatment; type: functional; settings: read-out: TGI; in short: as §1
A549 [7] = assay: Antitumor activity against human A549 cells xenografted in Balb/ca-nu mouse assessed as tumor growth inhibition at 5 mg/kg, iv dosed every 3 days for total of 7 dosing rounds measured on day 10 after treatment; type: functional; settings: read-out: TGI; in short: as §1
A549 [8] = assay: Potency index, ratio of IC50 for 5-fluorouracil to IC50 for compound against human A549 cells incubated for 48 hrs by CCK8 assay; type: functional
A549 [9] = assay: Induction of apoptosis in human A549 cells incubated for 24 hrs by Annexin V-FITC/propidium iodide double staining based flow cytometry; type: functional, cell-based
A549 [10] = assay: Induction of apoptosis in human A549 cells assessed as late apoptosis cells level at 2 times antiproliferative IC50 incubated for 24 hrs by Annexin V-FITC/propidium iodide double staining based flow cytometry (reference value: 0.127%); type: functional
A549 [11] = assay: Induction of apoptosis in human A549 cells assessed as early apoptosis cells level at IC50 incubated for 24 hrs by Annexin V-FITC/propidium iodide double staining based flow cytometry (reference value: 0.116%); type: functional
A549 [12] = assay: Antitumor activity against human A549 cells xenografted in Balb/ca-nu mouse assessed as tumor growth inhibition at 10 mg/kg, iv dosed every 3 days for total of 7 dosing rounds measured on day 12 after treatment; type: functional; settings: read-out: TGI; in short: as §1
A549 [13] = assay: Induction of apoptosis in human A549 cells assessed as viable cells level at 0.5 times antiproliferative IC50 incubated for 24 hrs by Annexin V-FITC/propidium iodide double staining based flow cytometry (reference value: 99.7%); type: functional
A549 [14] = assay: Induction of apoptosis in human A549 cells assessed as necrosis cells level at 0.5 times antiproliferative IC50 incubated for 24 hrs by Annexin V-FITC/propidium iodide double staining based flow cytometry (reference value: 0.042%); type: functional
A549 [15] = assay: Antitumor activity against human A549 cells xenografted in Balb/ca-nu mouse assessed as tumor growth inhibition at 10 mg/kg, iv dosed every 3 days for total of 7 dosing rounds measured on day 10 after treatment; type: functional; settings: read-out: TGI; in short: as §1
A549 [16] = assay: Induction of apoptosis in human A549 cells assessed as late apoptosis cells level at IC50 incubated for 24 hrs by Annexin V-FITC/propidium iodide double staining based flow cytometry (reference value: 0.127%); type: functional
A549 [17] = assay: Induction of apoptosis in human A549 cells assessed as necrosis cells level at 2 times antiproliferative IC50 incubated for 24 hrs by Annexin V-FITC/propidium iodide double staining based flow cytometry (reference value: 0.042%); type: functional
[18] = Antiproliferative activity against human Bel7402 cells assessed as inhibition of cell proliferation incubated for 48 hrs by CCK8 assay; type: functional, cell-based; settings: Bel-7402, 48 h; in short: as §2
MCF7 = assay: Antiproliferative activity against human MCF7 cells assessed as inhibition of cell proliferation incubated for 48 hrs by CCK8 assay; type: functional, cell-based; settings: MCF7, 48 h; in short: as §2
A549 [19] = assay: Antitumor activity against human A549 cells xenografted in Balb/ca-nu mouse assessed as tumor growth inhibition at 2.5 mg/kg, iv dosed every 3 days for total of 7 dosing rounds measured on day 10 after treatment; type: functional; settings: read-out: TGI; in short: as §1
A549 [20] = assay: Induction of apoptosis in human A549 cells assessed as viable cells level at IC50 incubated for 24 hrs by Annexin V-FITC/propidium iodide double staining based flow cytometry (reference value: 99.7%); type: functional
A549 [21] = assay: Induction of apoptosis in human A549 cells assessed as late apoptosis cells level at 0.5 times antiproliferative IC50 incubated for 24 hrs by Annexin V-FITC/propidium iodide double staining based flow cytometry (reference value: 0.127%); type: functional
A549 [22] = assay: Antitumor activity against human A549 cells xenografted in Balb/ca-nu mouse assessed as tumor growth inhibition at 5 mg/kg, iv dosed every 3 days for total of 7 dosing rounds measured on day 16 after treatment; type: functional; settings: read-out: TGI; in short: as §1
A549 [23] = assay: Induction of apoptosis in human A549 cells assessed as early apoptosis cells level at 0.5 times antiproliferative IC50 incubated for 24 hrs by Annexin V-FITC/propidium iodide double staining based flow cytometry (reference value: 0.116%); type: functional
A549 [24] = assay: Antitumor activity against human A549 cells xenografted in Balb/ca-nu mouse assessed as tumor growth inhibition at 2.5 mg/kg, iv dosed every 3 days for total of 7 dosing rounds measured on day 20 after treatment; type: functional; settings: read-out: TGI; in short: as §1
A549 [25] = assay: Induction of apoptosis in human A549 cells assessed as necrosis cells level at IC50 incubated for 24 hrs by Annexin V-FITC/propidium iodide double staining based flow cytometry (reference value: 0.042%); type: functional
A549 [26] = assay: Induction of apoptosis in human A549 cells assessed as viable cells level at 2 times antiproliferative IC50 incubated for 24 hrs by Annexin V-FITC/propidium iodide double staining based flow cytometry (reference value: 99.7%); type: functional
A549 [27] = assay: Antitumor activity against human A549 cells xenografted in Balb/ca-nu mouse assessed as tumor growth inhibition at 10 mg/kg, iv dosed every 3 days for total of 7 dosing rounds measured on day 14 after treatment; type: functional; settings: read-out: TGI; in short: as §1
A549 [28] = assay: Antitumor activity against human A549 cells xenografted in Balb/ca-nu mouse assessed as tumor growth inhibition at 10 mg/kg, iv dosed every 3 days for total of 7 dosing rounds measured on day 20 after treatment; type: functional; settings: read-out: TGI; in short: as §1
Mus musculus = assay: Toxicity in human A549 cells xenografted Balb/ca-nu mouse assessed as effect on body weight at 2.5 to 10 mg/kg, iv dosed every 3 days for total of 7 dosing rounds measured on day 10 to day 20 after treatment; type: organism-based; parameters: dose 2.5-10 mg/kg, route intravenous; settings: in vivo, 72 h; in short: as §1

IC50 (A549 [3]): 5.01 µM | IC50 (MCF7): 6.25 µM
SMILES: O=C(/C=C/c1cccc(Cl)c1)c1ccc(OCc2cn([C@H]3CC(=O)N4C[C@@H]5CCCN6CCC[C@@H]([C@H]56)[C@H]4C3)nn2)cc1O
Activity (A549 [1]): 34.2% | inhibition in vivo at 2.5 mg/kg (A549 [2]): 33.2% | inhibition in vivo at 5 mg/kg (A549 [4]): 45.9% | inhibition in vivo at 2.5 mg/kg (A549 [5]): 12.2% | inhibition in vivo at 5 mg/kg (A549 [6]): 34.8% | inhibition in vivo at 5 mg/kg (A549 [7]): 29% | Ratio IC50 (A549 [8]): 8 | Activity (A549 [9]): Dose-dependent effect | Activity (A549 [10]): 33.1% | Activity (A549 [11]): 31.1% | inhibition in vivo at 10 mg/kg (A549 [12]): 70.9% | Activity (A549 [13]): 57.9% | Activity (A549 [14]): 5.99% | inhibition in vivo at 10 mg/kg (A549 [15]): 60.5% | Activity (A549 [16]): 16.2% | Activity (A549 [17]): 2.57% | IC50 [18]: 5.6 µM | inhibition in vivo at 2.5 mg/kg (A549 [19]): 5.4% | Activity (A549 [20]): 47.7% | Activity (A549 [21]): 16.3% | inhibition in vivo at 5 mg/kg (A549 [22]): 54.9% | Activity (A549 [23]): 19.8% | inhibition in vivo at 2.5 mg/kg (A549 [24]): 43.9% | Activity (A549 [25]): 4.95% | Activity (A549 [26]): 30.1% | inhibition in vivo at 10 mg/kg (A549 [27]): 78.8% | inhibition in vivo at 10 mg/kg (A549 [28]): 89.6% | Activity (Mus musculus): Non-toxic

Source: ChEMBL document CHEMBL3425481, “Design, synthesis and anticancer activity of matrine-1H-1,2,3-triazole-chalcone conjugates” (Bioorg Med Chem Lett, 2015)
